Measurements collected from several papers.
Protocols differ between the studies behind these lines.
Target: SRSF protein kinase 3 (SRPK3, Homo sapiens, UniProt Q9UPE1)

observed	method	tested at	remaining binding [%]	SMILES
binding	–	1 µM	68	C[C@H]1CCN(c2nccc(-c3cnn4ncccc34)n2)C1
cell-free assay	competition with immobilised ligand	1 µM	100	CO[C@H]1CC[C@H](CNc2ccc(S(=O)(=O)NC(=O)c3ccc(N4CCN(CC5=C(c6ccc(Cl)cc6)CC(C)(C)CC5)CC4)cc3Oc3cnc4[nH]ccc4c3)cc2[N+](=O)[O-])CC1
binding	competition with immobilised ligand	50 nM	97	C[C@@H]1CN(c2ccc3ncc(-c4ccc5[nH]nc(C6CC6)c5c4)n3n2)C[C@H](C)O1
binding	competition with immobilised ligand	1 µM	79	COc1cnc(Nc2cccc(S(N)(=O)=O)c2)nc1N1CCN(c2ccccc2)C(=O)C1
binding	–	1 µM	86	CC1CCCN1c1nccc(-c2cnn3ncccc23)n1 (stereo not drawn)
binding	competition with immobilised ligand	1 µM	100	O=C(c1ccc(Nc2ncc(Cl)c(-c3ccc(Cl)s3)n2)cc1)N1CCC(N2CCCC2)CC1
binding	competition with immobilised ligand	1 µM	95	COc1cnc(Nc2cccc(S(N)(=O)=O)c2)nc1N1CCN(c2ccccc2)CC1
binding	–	1 µM	100	CN(C)c1ncc(F)c(-c2cnn3ncccc23)n1
binding	competition with immobilised ligand	10 µM	75	N#Cc1ccccc1CSc1nnc2c(n1)[nH]c1ccccc12
cell-free assay	competition with immobilised ligand	1 µM	100	CCS(=O)(=O)c1cc2cc(C[C@@](O)(CC(C)(C)c3ccc(F)cc3C(N)=O)C(F)(F)F)[nH]c2cn1
binding	–	1 µM	81	N[C@@H]1CCN(c2nccc(-c3cnn4ncccc34)n2)C1
binding	competition with immobilised ligand	1 µM	100	O=C(NCCCN1CCOCC1)c1ccc(Nc2ncc(Cl)c(-c3ccc(Cl)s3)n2)cc1
binding	–	1 µM	56	Cc1cnn2ncc(-c3ccnc(N(C)C)n3)c2c1
binding	competition with immobilised ligand	1 µM	83	O=C(NCC1CCOCC1)c1n[nH]cc1NC(=O)c1c(F)cccc1F
binding	competition with immobilised ligand	1 µM	100	Cc1c(C(=O)O)cc(-c2ccc(C3CCNCC3)cc2)c2ccc(-c3ccc(C(F)(F)F)cc3)cc12
cell-free assay	competition with immobilised ligand	10 µM	100	CC(C)(C)c1ccc(-c2nc(CBr)nn2-c2cccc(O)c2)cc1
cell-free assay	competition with immobilised ligand	1 µM	100	O=C(Nc1cccnn1)N1CC(C/C=C/c2cncc(Oc3ccc(C(F)(F)F)cn3)n2)C1
binding	competition with immobilised ligand	10 µM	55	c1cncc(-c2cccc(Nc3nccc(NC4CCCCC4)n3)c2)c1
cell-free assay	competition with immobilised ligand	0.1 µM	100	C[C@@H]1CN(c2cc(-c3n[nH]c4ccc(OC5(C)CC5)cc34)ncn2)C[C@H](C)O1
binding	–	1 µM	92	CN(C)c1nccc(-c2cnn3ncccc23)n1
cell-free assay	competition with immobilised ligand	1 µM	57	COc1ccc2c(O[C@@H]3C[C@H]4C(=O)N[C@]5(C(=O)O)CC5/C=C\CCCCC[C@H](NC(=O)OC5CCCC5)C(=O)N4C3)cc(-c3csc(NC(=O)C(C)C)n3)nc2c1C (stereo partly drawn)
binding	competition with immobilised ligand	1 µM	100	O=C(c1ccc(Nc2ncc(Cl)c(-c3cc4ccccc4s3)n2)cc1)N1CCC(N2CCCC2)CC1
cell-free assay	competition with immobilised ligand	1 µM	100	NS(=O)(=O)c1cc(NC(=O)Cc2ccccc2)ccc1Oc1cccc(Cl)c1
binding	–	1 µM	83	CN(c1nccc(-c2cnn3ncccc23)n1)C1CC1
